Assay results gathered from unrelated publications.
Compare with care: the assays were run in different laboratories.
FGFR3: Fibroblast growth factor receptor 3 (FGFR3, Homo sapiens, UniProt P22607)
FGFR3 G697C: Fibroblast growth factor receptor 3 (FGFR3, Homo sapiens, UniProt P22607, G697C)

Structure (SMILES)	target	read-out	action	technique	tested at	endpoint	value
O=C(CSc1nc2nccnc2c(=O)n1CCc1ccccc1)Nc1nccs1	FGFR3	enzyme activity	inhibitor	–	10 µM	inhibition	8%
Cc1ccc(C(=O)NCc2ccsc2)cc1C#Cc1cn(C(C)C)c2ncnc(N)c12	FGFR3	enzyme activity	inhibitor	–	1 µM	activity vs control	33%
CNc1cccc2cc(C(=O)Nc3ccc(C(=O)O)cc3)c(=O)[nH]c12	FGFR3	enzyme activity	inhibitor	–	10 µM	inhibition	-1.1%
Cc1c(C(=O)O)cc(-c2ccc(C3CCNCC3)cc2)c2ccc(-c3ccc(C(F)(F)F)cc3)cc12	FGFR3	cell-free assay	–	competition with immobilised ligand	1 µM	remaining binding	100%
Nc1ncnc2occ(-c3ccc(NC(=O)Nc4cc(C(F)(F)F)ccc4F)cc3)c12	FGFR3	cell-free assay	–	–	20 µM	remaining signal	0.75%
Cc1c(NC(=O)c2cc(C(N)=O)nc3cc(F)ccc23)c(C(F)(F)F)nn1Cc1ccc(C(C)(C)C)cc1	FGFR3	cell-free assay	–	competition with immobilised ligand	1 µM	remaining binding	92%
Cc1ccc(C(=O)Nc2ccc(CN3CCN(C)CC3)c(C(F)(F)F)c2)cc1C#Cc1cnc2cccnn12	FGFR3 G697C	cell-free assay	–	–	23.5 nM	remaining signal	63%
O=C(Nc1cnn(-c2csc(C(=O)NC3COC3)c2)c1)Nc1c(F)cccc1Cl	FGFR3	enzyme activity	inhibitor	–	5 µM	remaining activity	92%
CCOCCn1cc(C(=O)Nc2ccc(-n3nc(-c4cccnc4)cc3C(F)(F)F)cn2)ccc1=O	FGFR3	cell-free assay	–	competition with immobilised ligand	1 µM	remaining binding	84%
Cc1ccc(NC(=O)c2ccc(CN3CCN(C)CC3)cc2)cc1Nc1nc(-c2cccnc2)cs1	FGFR3	cell-free assay	–	–	0.5 µM	remaining signal	94.3%
COc1cc2ncnc(Nc3ccc(Oc4ccccc4)c(C)c3C)c2cc1OC	FGFR3	enzyme activity	inhibitor	–	1 µM	inhibition	-2%
CCc1ccccc1C(=O)Nc1n[nH]c2c(C)c(F)c(C3C(C#N)=C(C)N(C)C(C)=C3C#N)cc12	FGFR3	cell-free assay	–	competition with immobilised ligand	1 µM	remaining binding	93%
N#CCCc1ccc2c(c1)-c1[nH]c3ccc([N+](=O)[O-])cc3c1CC(=O)N2	FGFR3	cell-free assay	–	–	0.5 µM	remaining signal	90.3%
Cc1ccc(Nc2nccc(N(C)c3ccc4c(C)n(C)nc4c3)n2)cc1S(N)(=O)=O	FGFR3	enzyme activity	inhibitor	–	10 µM	inhibition	99%
CNC(=O)c1ccc(Nc2ncc(C(F)(F)F)c(NCc3nccnc3N(C)S(C)(=O)=O)n2)cc1	FGFR3 G697C	cell-free assay	–	competition with immobilised ligand	0.1 µM	remaining binding	100%
CC/C(=N\NC(=O)NCc1cccc(O)c1)c1ccc(O)c(C)c1O	Fibroblast growth factor receptor 3 (FGFR3, Homo sapiens, UniProt P22607, K650M)	enzyme activity	inhibitor	–	0.1 µM	inhibition	4.2%
CCS(=O)(=O)c1cc2cc(C[C@](O)(CC(C)(C)c3ccc(F)cc3C(N)=O)C(F)(F)F)[nH]c2cn1	FGFR3 G697C	cell-free assay	–	competition with immobilised ligand	1 µM	remaining binding	96%
CC(C)(O)[C@H]1CC[C@H](Nc2ccc3ncc(-c4cccc(C(F)(F)F)c4)n3n2)CC1	FGFR3	enzyme activity	inhibitor	–	1 µM	remaining activity	102%
CSc1nc(C)c(-c2ccnc(Nc3ccc(N4CCOCC4)cc3)c2)[nH]1	FGFR3	cell-free assay	inhibitor	–	10 µM	inhibition	70.4%
Nc1nc(Nc2ccc(S(N)(=O)=O)cc2)nn1C(=O)c1c(F)cccc1F	FGFR3	cell-free assay	–	–	0.5 µM	remaining signal	46.4%
COc1cc2ncnc(Nc3ccc(Oc4ccccc4)cc3C)c2cc1OC	FGFR3	enzyme activity	inhibitor	–	1 µM	inhibition	5%
CC(C)(C)c1nc(-c2cccc(NS(=O)(=O)c3c(F)cccc3F)c2F)c(-c2ccnc(N)n2)s1	FGFR3	enzyme activity	inhibitor	radiometric	1 µM	remaining activity	118%
Cc1cnc(NC2CCOCC2)nc1-n1cnc(C(=O)NC(CN)c2cc(F)cc(Cl)c2)c1 (centres unmarked)	FGFR3	enzyme activity	inhibitor	radiometric	1 µM	remaining activity	100%
Cc1nccc(COC(=O)N2C[C@@H]3[C@@H](CNC(=O)c4ccc5[nH]nnc5c4)[C@@H]3C2)n1	FGFR3 G697C	cell-free assay	–	competition with immobilised ligand	1 µM	remaining binding	97%
CNCc1ccc(-c2cc(-c3nc(-c4ccc(S(=O)(=O)C(C)C)cc4)cnc3N)on2)cc1	FGFR3	enzyme activity	inhibitor	–	2 µM	inhibition	10%
CN(C)C(=O)Cn1cc(-c2nc([C@@](C)(c3ccc(-c4cnc(N)nc4)cc3)C3CC3)no2)cn1	FGFR3	cell-free assay	–	competition with immobilised ligand	1 µM	remaining binding	94%
CNC(=O)c1cc(Oc2ccc(NC(=O)Nc3ccc(Cl)c(C(F)(F)F)c3)cc2)ccn1	FGFR3	enzyme activity	inhibitor	–	0.3 µM	inhibition	32%
COc1ccc(COc2ccc(Cc3cnc(N)nc3N)cc2OC)cc1	FGFR3	cell-free assay	–	–	0.5 µM	remaining signal	105%
Cc1sc(C(=O)NC2COC2)cc1-n1cc(NC(=O)Nc2c(F)cccc2Cl)cn1	FGFR3	enzyme activity	inhibitor	–	10 µM	remaining activity	137%
